Data set [1] in a line: Cytotoxicity against human Caco2 cells infected with MERS-CoV measured after 48 hrs by WST1 assay. The format is cell-based, Caco-2. The gist of the method: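 Cells at 1×10^4/well, cultured overnight at 37 °C, were incubated 48 h with serially diluted compound. Viability was read by WST-1 absorbance (OD450/OD630).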
A general note: Tetrazolium assays rely on reduction of a dye to a coloured formazan, in cell work by metabolically active cells.

Data set [2] is described as follows: Selectivity index, ratio of CC50 for human Huh7.5.1 cells to EC50 for ZIKV infected in human Huh7.5.1 cells. It is filed as toxicity, cell-based. The note with it: read-out: Ratio CC50/EC50. The gist of the method:
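SI from two assays. Antiviral: Huh7.5.1 cells infected with DENV II or ZIKV at MOI 0.1; viral RNA measured by qRT-PCR after 3 days; EC50 taken at 50% RNA reduction. Cytotoxicity: cells seeded at 1×10^4/well, given serially diluted compound for 48 h, then WST-1 absorbance (OD450/OD630) read for CC50.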

The test system of data set [3] is Respiratory syncytial virus. As to the kind of experiment: Antiviral activity against RSV infected in African green monkey Vero cells assessed as inhibition of viral replication measured after 5 to 7 days by plaque formation assay. It is filed as functional, organism-based. Conditions: human respiratory syncytial virus. Put shortly: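 Vero cells at 2×10^4/well were cultured 18 h, then infected with RSV at 2000 TCID50/ml. Compound (0.01–20 µM) was added immediately. Viral amount was measured by plaque formation assay.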

A short description of data set [4]: Selectivity index, ratio of CC50 for MDCK cells to EC50 for Gaussia tagged A/PR/08/34(H1N1) virus infected in MDCK cells. It is filed as toxicity, cell-based. Conditions: dog, read-out: Ratio CC50/EC50. The gist of the method:
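MDCK cells seeded at 1×10^5/well overnight, infected with A/PR/08/34(H1N1)-Gaussia luciferase at MOI 0.1, then given 0.05–20 µM compound immediately. Virus read by luminescence or qRT-PCR at 24 hpi; EC50 at 50% signal reduction. CC50 by WST-1 (OD450/OD630) after 48 h of serially diluted compound.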

Data set [5] in a line: Selectivity index, ratio of CC50 for African green monkey Vero cells to EC50 for RSV infected in African green monkey Vero cells. It is filed as toxicity. Conditions: read-out: Ratio CC50/EC50.
For data set [6], the system named is Hepatitis C virus. As to the kind of experiment: Antiviral activity against EGFP-fused HCV JFH-1 harboring K78E/E2-G451R/NS3-M260K/NS5A-T462I mutation infected in human Huh7.5.1 cells assessed as reduction in viral RNA level after 2 days in presence of daclatasvir by qRT-PCR analysis. The note with it: Hepacivirus hominis. It is filed as functional, organism-based. Put shortly: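 Huh7.5.1 cells at 1×10^4/well, grown overnight at 37 °C. HCVcc was mixed with serially diluted compound (top 30 or 6 μM), given alone or with the named drug, and added to the cells. Viral RNA was read by qRT-PCR after 2 days. EC50 is the concentration giving 50% RNA reduction.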
A general note: Quantitative PCR measures a nucleic acid by following its amplification.

Data set [7] concerns Hepatitis C virus. As to the kind of experiment: Antiviral activity against EGFP-fused HCV JFH-1 harboring K78E/E2-G451R/NS3-M260K/NS5A-T462I mutation infected in human Huh7.5.1 cells assessed as combination index after 2 days in presence of sofosbuvir by qRT-PCR analysis. It is filed as functional, Hepacivirus hominis. The gist of the method: (§1)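 In HCVcc-infected Huh7.5.1 cells (1×10^4/well, overnight, 37 °C), compound was given at various concentrations alone or with the named approved antiviral. After 2 days HCV RNA was quantified by qRT-PCR to derive the combination index.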

Data set [8] relates to Hepatitis C virus. Kind of data set: Antiviral activity against HCV infected in human Huh7.5.1 cells assessed as decrease in viral infection. The format is functional, organism-based, Hepacivirus hominis. Conditions: Huh-7.5.1.
Data set [9] is described as follows: Selectivity index, ratio of CC50 for HEK293T cells to EC50 for HIV pseudotyped virions infected in HEK293T cells. It is filed as toxicity, cell-based. The note with it: human, read-out: Ratio CC50/EC50. The gist of the method: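 HIV pseudovirus made from VSVG plus env-deficient pNL4-3.luc.R-E- in HEK293T cells and diluted to 0.2 ng p24/ml. Target HEK293T cells were given compound 15 min before infection and lysed 48 h post-infection. CC50 by 48 h WST-1 viability (OD450/OD630).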

Data set [10] addresses T1, Sialate O-acetylesterase (Homo sapiens) (UniProt Q9HAT2).
T1 sequence (whole entry): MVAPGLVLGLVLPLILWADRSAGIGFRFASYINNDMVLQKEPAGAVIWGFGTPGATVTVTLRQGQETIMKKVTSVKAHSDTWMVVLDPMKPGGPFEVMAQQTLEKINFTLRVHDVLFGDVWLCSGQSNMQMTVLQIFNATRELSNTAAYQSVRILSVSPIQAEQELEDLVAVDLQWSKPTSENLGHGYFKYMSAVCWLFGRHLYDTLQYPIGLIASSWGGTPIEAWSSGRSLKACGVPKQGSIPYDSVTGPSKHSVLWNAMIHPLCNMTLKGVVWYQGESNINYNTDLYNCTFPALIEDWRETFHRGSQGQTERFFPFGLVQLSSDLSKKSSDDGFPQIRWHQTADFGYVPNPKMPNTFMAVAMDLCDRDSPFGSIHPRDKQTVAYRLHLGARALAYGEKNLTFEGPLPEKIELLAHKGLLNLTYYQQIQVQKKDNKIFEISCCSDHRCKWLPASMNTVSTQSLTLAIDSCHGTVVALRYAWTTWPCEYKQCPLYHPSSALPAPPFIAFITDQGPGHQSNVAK
Kind of data set: Binding affinity to SIAE in human Huh7.5.1 cell lysate infected with HCV at 0.1 to 10 uM incubated for 1 hr followed by 10000 mJ/cm2 UV irradiation for 10 mins and subsequent addition of biotin-N3 measured after 1 hr by ABPP Gel-based by LC/MS/MS analysis. It is filed as subcellular. Put shortly:
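ABPP: Huh7.5.1 cells HCV-infected 2 days were lysed by sonication in PBS with protease inhibitors (~1.5 mg/ml protein). Photo-probe at 1.0–10.0 μM was UV-crosslinked (350 nm, 10000 mJ/cm2, 10 min), then clicked to biotin-N3 (CuSO4/TBTA/TCEP, 1 h RT). Proteins were precipitated, avidin pull-down, washed with SDS, urea, PBS; LC-MS/MS versus negative-probe, competitor and DMSO groups.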

Data set [11] addresses Heat shock protein HSP90 (Homo sapiens) (UniProt P07900+P08238). Kind of data set: Binding affinity to HSP90 (unknown origin). It is filed as protein assay.
For data set [12], the species on record is Homo sapiens. Kind of data set: Potency index, ratio of teriflunomide IC50 to test compound IC50 for C-terminal 6-His tagged recombinant human DHODH N-terminal domain delta29 mutant expressed in Escherichia coli BL21(DE3). Put shortly: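 DCIP assay: His6-Δ29 human DHODH at 10 nM final in 50 mM HEPES pH 7.7, 150 mM KCl, 0.1% Triton X-100, with 100 μM UQ0 and 120 μM DCIP, preincubated 5 min at RT. Reaction started with 500 μM dihydroorotate; A600 read every 30 s for 6 min.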

Data set [13] has as its system Middle East respiratory syndrome-related coronavirus. Kind of data set: Antiviral activity against MERS-CoV infected in human Caco2 cells assessed as inhibition of viral replication measured at 18 hrs post-infection by plaque formation assay. The format is functional, organism-based. Conditions: Caco-2, 18 h.
Data set [14] is described as follows: Selectivity index, ratio of CC50 for African green monkey Vero cells to EC50 for CHIKV infected in African green monkey Vero cells. The format is toxicity. Conditions: read-out: Ratio CC50/EC50.
Data set [15] relates to Hepatitis C virus. Kind of data set: Antiviral activity against EGFP-fused HCV JFH-1 harboring K78E/E2-G451R/NS3-M260K/NS5A-T462I mutation infected in human Huh7.5.1 cells assessed as combination index after 2 days in presence of boceprevir by qRT-PCR analysis. The format is functional, Hepacivirus hominis. The gist of the method:
as §1

Structures are written as SMILES. Calls of active or inactive are those of the source. No cut-off for these calls is given here. A value given as a limit tells only on which side of the number the result lay.

On to `CCN(CC)c1ccc(Oc2ccc(-c3[nH]c4cccc(F)c4c(=O)c3C)cc2F)cc1`, for which, in data set [1], the CC50 (as a rule, the concentration giving 50% cytotoxicity) at 48 h is above 2500 nM. Further, the selectivity ratio in [2] was above 125; in data set [4] it was above 10; in data set [5], above 41; in data set [9], above 96; in [14], above 10. For the same molecule, the EC50 (in general, the midpoint of the concentration-response curve) amounted to 60 nM in [3], 15 nM in data set [8] and 333 nM in [13]. Besides, the Activity result in data set [6] is “Dose-dependent effect”. In addition, the CI in data set [7] and in [15] was above 50 each time. The outcome in [10] was Active. In addition, the result in data set [11] was inactive. Further, the Ratio IC50 in [12] was determined as 4.

The values are drawn from ChEMBL document CHEMBL4334439, “Discovery, Optimization, and Target Identification of Novel Potent Broad-Spectrum Antiviral Inhibitors” (J Med Chem, 2019).
